Screening data (PubChem)
Only some compounds are listed: those with a hit (about 1.8% of all), similar ones and a draw of the others.
C8 TRAIL sens: viability loss with TRAIL in NB7+C8 cells, primary screen, TRAIL sensitizer project, cell-based, ATPlite luminescence. inhibition (viability loss, TRAIL sensitization), % at 10 µM. 360,000 compounds, 1% hits. AID 624354, 2012;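 active = compounds causing at least 50% loss of cell viability in the single-dose screen, relative to plate controls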
STAT3 inh: IL-6 driven STAT3 reporter inhibitors, primary screen, U3A cells, luciferase, luminescence, MLSCN library | IL-6 STAT3-luciferase reporter; host cell line lacks STAT1 | inhibition, % at 5.5 µM | 190,000 compounds, 0.89% hits | AID 862, 2007;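 active = inhibition above the mean inhibition across all screened compounds plus 3 SD, cut at about 44% in these data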;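 also: 0% = DMSO only wells and 100% = 100 µM nifuroxazide control wells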
STAT3 activator: IL-6 driven STAT3 reporter potentiators, primary screen, U3A cells, luciferase, luminescence, MLSCN library. IL-6 STAT3-luciferase reporter; 100% = signal with IL-6 EC80 alone. activation (% of control), % at 5.6 µM. 190,000 compounds, 0.91% hits. AID 871, 2007;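 active = activation above the screen-wide mean of compound activation plus 3 SD, cut at about 130% in these data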;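 also: 0% = background luminescence of wells with medium and substrate only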
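Material: human STAT1-deficient U3A cells with stable STAT3-luciferase reporter / Probe or stimulus: IL-6 stimulus at 33 ng/mL final / Schedule: 1 h compound pre-exposure, 6 h IL-6 stimulation, 37 °C / Technique: luminescence / Read-out basis: percent of IL-6-only median luminescence / Control set: IL-6-only high control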
PPC-1+TRAIL kill: compounds killing PPC-1 cancer cells with TRAIL present, primary screen, TRAIL potentiator project, ATPLite luminescence, uHTS | PPC-1 cells + TRAIL, ATPLite viability luminescence | cell killing (% activity), % at 4 µM or 5 µM | 220,000 compounds, 0.41% hits;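 active = cell killing above 50% in the first pass at 4 µM, then a duplicate retest at 5 µM averaging 50% or more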;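 also: plate controls were cells with TRAIL plus DMSO for no effect and medium-only wells lacking cells for full effect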
STAT1 inh: STAT1 signaling inhibitors, primary screen, cell-based, HTS, luciferase reporter. NIH 3T3 STAT1-luciferase reporter, IFN-gamma, luminescence. inhibition, % at 5.5 µM. 200,000 compounds, 0.35% hits;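 active = inhibition above a set limit, the mean inhibition across all tested compounds plus 3 SD, cut at about 34% in these data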;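 also: 0% = IFN-gamma with DMSO and 100% = IFN-gamma with 300 µM nifuroxazide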
PPC1 cytotox: cytotoxicity in PPC-1 cells, confirmation, cytotoxicity control for TRAIL apoptosis potentiator project, cell-based, ATP content luminescence. shares compounds with PPC-1+TRAIL kill. PPC-1 viability, ATPlite luminescence, overnight. cytotoxicity, % at 5 µM. 1,200 compounds, 50% hits;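 active = reconfirmed compounds whose average cytotoxicity reaches 50% or more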;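 also: 0% = DMSO-treated cells and 100% = wells holding medium but no cells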
An asterisk follows results filed as active.

For CCc1ccc(C(=O)COC(=O)c2cccc(N3C(=O)c4c(C)nc5ccccc5c4C3=O)c2)cc1 the results were C8 TRAIL sens 73*, STAT3 inh 22, STAT3 activator 83, PPC-1+TRAIL kill 72*, STAT1 inh -7 and PPC1 cytotox 72*.
CCOc1ccc(NC(=O)Nc2cccc(C(=O)O)c2)cc1 was read as C8 TRAIL sens 83*, STAT3 inh 110*, STAT3 activator 10, PPC-1+TRAIL kill 73*, STAT1 inh 96* and PPC1 cytotox 65*.
`CCOc1cnn(-c2cc(Oc3ccc(C)cc3)ncn2)c(=O)c1Cl` gave C8 TRAIL sens -2, STAT3 inh 14, STAT3 activator 94, PPC-1+TRAIL kill -16 and STAT1 inh -11.
`Cn1nnc(NC(=O)c2ccc3ccccc3c2)n1` gave C8 TRAIL sens 19, STAT3 inh 15, STAT3 activator 90, PPC-1+TRAIL kill 4 and STAT1 inh -9.
Screening CC(=O)NC12CC3CC(C1)CC(C(=O)N1CCN(S(=O)(=O)c4cccc([N+](=O)[O-])c4)CC1)(C3)C2 returned C8 TRAIL sens 19.
`Brc1ccc(-c2nnc(-c3ccccc3Br)o2)cc1` gave C8 TRAIL sens 39, STAT3 inh 8, STAT3 activator 98, PPC-1+TRAIL kill 29 and STAT1 inh -68.
`CCOc1ccc(-c2ccc(SC)nn2)cc1` gave C8 TRAIL sens 92*, STAT3 inh 110*, STAT3 activator 14, PPC-1+TRAIL kill 91*, STAT1 inh 81* and PPC1 cytotox 91*.
`C(=N\Nc1nc(-c2ccccn2)nc2ccccc12)/c1ccccc1` gave PPC-1+TRAIL kill 69* and PPC1 cytotox 73*.
COc1ccc2c(c1)sc1nc(-c3ccccc3)cn12 was read as C8 TRAIL sens 96*, STAT3 inh 106*, STAT3 activator 15, PPC-1+TRAIL kill 93*, STAT1 inh 71* and PPC1 cytotox 92*.
Screening O=S(=O)(Nc1nc2ccccc2nc1NCC1CCCO1)c1cccc(Cl)c1 (stereo not given) returned C8 TRAIL sens 24 and PPC-1+TRAIL kill 1.
Screening CC(=O)N(C1=C(N2CCOCC2)C(=O)c2ccccc2C1=O)c1ccc(C(=O)O)cc1 returned C8 TRAIL sens 17 and PPC-1+TRAIL kill 3.
Screening CCOc1ccc(C(=O)Nc2cc(C)ccn2)cc1 returned C8 TRAIL sens 90*, STAT3 inh 93*, STAT3 activator 24, PPC-1+TRAIL kill 91*, STAT1 inh 75* and PPC1 cytotox 90*.
For Cc1cc(C)c2nc(NNC(=O)c3ccc(S(=O)(=O)N4CC(C)CC(C)C4)cc3)sc2c1 (stereo not given) the results were C8 TRAIL sens 32, STAT3 inh -8, STAT3 activator 107, PPC-1+TRAIL kill 6 and STAT1 inh -6.
Screening Cc1ccc(/C=C/C(=O)c2ccc(N3CCOCC3)cc2)s1 returned C8 TRAIL sens 73*, STAT3 inh 32, STAT3 activator 77, PPC-1+TRAIL kill 80*, STAT1 inh -37 and PPC1 cytotox 78*.
O=C1C(Cl)=C(NCCN2CCCCC2)C(=O)c2ccccc21 was read as C8 TRAIL sens 92*, STAT3 inh 8, STAT3 activator 97, PPC-1+TRAIL kill 48, STAT1 inh 0 and PPC1 cytotox 46.
COc1ccc(-c2[nH]c(-c3ccc(C)cc3)nc2SCC(=O)Nc2nccs2)cc1 was read as C8 TRAIL sens 17, STAT3 inh -3, STAT3 activator 104, PPC-1+TRAIL kill -2 and STAT1 inh 5.
Screening Oc1ccc(/C=N/NC(=S)Nc2cccnc2)c(O)c1O returned C8 TRAIL sens -18 and PPC-1+TRAIL kill 4.
COc1ccc(S(=O)(=O)N2CCN(Cc3c[nH]c4ccccc34)CC2)cc1 was read as C8 TRAIL sens -8, STAT3 inh -15, STAT3 activator 121, PPC-1+TRAIL kill 11 and STAT1 inh -3.
Cc1ccnc(NC(=O)Nc2ccc3c(c2)OCO3)c1 was read as C8 TRAIL sens 55*, STAT3 inh 42, STAT3 activator 67, PPC-1+TRAIL kill 36, STAT1 inh -50 and PPC1 cytotox 41.
CCOC(=O)CC1C(=O)NCCN1C(=O)COc1ccc(C(C)(C)C)cc1 (stereo not given) was read as C8 TRAIL sens -7.
`Cc1ccccc1C(=O)Nc1ccc2c(c1)OCO2` gave C8 TRAIL sens 41, STAT3 inh 42, STAT3 activator 69, PPC-1+TRAIL kill 48, STAT1 inh -7 and PPC1 cytotox 52*.
For c1ccc(-c2noc(-c3ccc4c(c3)OCO4)n2)nc1 the results were C8 TRAIL sens 85*, STAT3 inh 107*, STAT3 activator 12, PPC-1+TRAIL kill 87*, STAT1 inh 54* and PPC1 cytotox 88*.
`CCN(CC)Cc1nc2c(c(=O)[nH]1)C(CC)(CC)Cc1ccccc1-2` gave C8 TRAIL sens 16.
For Cc1ccc(S(=O)(=O)N2CCN(C(=O)CCC(=O)NCCc3ccc(F)cc3)CC2)cc1 the results were C8 TRAIL sens 3, STAT3 inh -9, STAT3 activator 108, PPC-1+TRAIL kill 20 and STAT1 inh 2.
For Brc1ccc(-c2nc(N/N=C/c3cccnc3)c3ccccc3n2)cc1 the results were C8 TRAIL sens 91*, STAT3 inh -2, STAT3 activator 105, PPC-1+TRAIL kill 88*, STAT1 inh 3 and PPC1 cytotox 87*.
For CN1C2CCC1/C(=C\c1ccc(F)cc1)C(=O)/C2=C/c1ccc(F)cc1 the results were C8 TRAIL sens 5, STAT3 inh 0, STAT3 activator 98, PPC-1+TRAIL kill -3 and STAT1 inh 8.
Screening COC(=O)Cn1c(O)c(N=NC(=O)c2ccc3c(c2)OCO3)c2ccccc21 returned C8 TRAIL sens 61*, STAT3 inh -5, STAT3 activator 105, PPC-1+TRAIL kill 29, STAT1 inh 2 and PPC1 cytotox 37.
For CCC(=O)N1CCc2cc(S(=O)(=O)N3CCc4ccccc43)ccc21 the results were C8 TRAIL sens 12, STAT3 inh 32, STAT3 activator 77, PPC-1+TRAIL kill -3, STAT1 inh 3 and PPC1 cytotox -3.
C#CCOCCOCCOCCNc1nc(N2CCN(C(=O)CCCCCCCCCCNC(=O)[C@H](CCCCN)n3cc(C)nn3)CC2)nc(N2CCN(C(=O)CCCCCCCCCCNC(=O)[C@@H]([C@H](C)O)n3cc(C)nn3)CC2)n1 was read as C8 TRAIL sens 26.
Cc1cc(NC(c2ccc(Cl)cc2)c2ccc3cccnc3c2O)no1 (stereo not given) was read as C8 TRAIL sens 18, STAT3 inh 14, STAT3 activator 94, PPC-1+TRAIL kill 39, STAT1 inh -5 and PPC1 cytotox 36.
COc1ccc2c(C)nc(Nc3nc(C)c(C)c(=O)[nH]3)nc2c1 was read as C8 TRAIL sens 12, STAT3 inh -31, STAT3 activator 127, PPC-1+TRAIL kill -10, STAT1 inh -112 and PPC1 cytotox -12.
For Cc1sc2ncnc(N3CCC(C(=O)Nc4ccc(Br)cc4Br)CC3)c2c1C the results were C8 TRAIL sens 16.
Screening c1ccc2nc(-c3nc4ccccc4[nH]3)ccc2c1 returned C8 TRAIL sens 90*, STAT3 inh 83*, STAT3 activator 34, PPC-1+TRAIL kill 87*, STAT1 inh 39* and PPC1 cytotox 84*.
